Insulin prom act: TRM-6 insulin promoter activation | AID 1296 | TRM-6 cells (human fetal islet line), insulin promoter eGFP reporter, imaging; plate-scaled: unstimulated 0, stimulated control 100 | activation, % at 2 µM | actives 0.81% (n = 130,000);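 active = activation at 2 µM above a set limit, confirmed on inspection of the cell images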;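 also: share of cells whose green reporter signal exceeds an intensity cutoff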
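Assay system: TRM-6 human fetal islet cells, insulin promoter–eGFP reporter; Also added: 0.75 µM tamoxifen as reporter inducer; Schedule: 15 h tamoxifen pre-treatment, 48 h compound treatment at 37 °C; Signal: fixed-cell fluorescence microscopy, eGFP plus Hoechst; Read-out: percent activation from GFP-positive cell fraction; Control set: stimulated and unstimulated wells.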
* hit, by the source's call. Many of the other results were omitted from the sample, so hits are more common in it than they were.

Results for COc1ccc(S(=O)(=O)N(C)CC(=O)NCc2ccco2)cc1 ?
Insulin prom act: 6

What do the screens show for `CCNC(=O)C1CCCc2c1[nH]c1ccc(Cl)cc21` (configuration not stated)?
Insulin prom act: 0

Results for COc1ccc2oc(C(F)(F)C(F)F)cc(=O)c2c1 ?
Insulin prom act: 5

Results for C=CCn1c(CNC(=O)c2ccco2)nnc1SCC(=O)N1c2ccccc2Sc2ccccc21 ?
Insulin prom act: 103*

Results for CCOC(=O)N1CCN(C(=O)CSc2ccc(-c3ccccc3)nn2)CC1 ?
Insulin prom act: 3

Results for Cc1cccc2cc(-c3ccccc3)c(-c3ccccc3)c[n+]12 ?
Insulin prom act: -3

How did CCN1C(=O)/C(=C\c2ccc3c(c2)OCO3)C(C(=O)OC)=C1C do in these assays?
Insulin prom act: 4

Results for O=S(=O)(Nc1nc2ccccc2nc1Nc1ccc(N2CCOCC2)cc1)c1cc(Cl)ccc1Cl ?
Insulin prom act: 0

Results for Cc1cc(NC(=O)CCC(=O)N(c2ccccc2)C(C(=O)NC2CCCCC2)c2cccs2)no1 (configuration not stated) ?
Insulin prom act: 323

What do the screens show for `CC1CCN(CC(O)COC2CC(C)CCC2C(C)C)CC1` (configuration not stated)?
Insulin prom act: 543*

What do the screens show for `N#CC(=C1CCCC1)c1nc(-c2ccccc2)cs1`?
Insulin prom act: 3

What do the screens show for `CCN1CCN(c2ccc(S(=O)(=O)N3CCCC3)cn2)CC1`?
Insulin prom act: 0

Results for COc1ccc(NC(=O)CCc2nc3ccccc3[nH]2)cc1 ?
Insulin prom act: 0

What do the screens show for `CCCCNC(=O)CN(C1CCCCC1)S(C)(=O)=O`?
Insulin prom act: 151

What do the screens show for `N#Cc1cc(-c2ccccc2)c[nH]c1=O`?
Insulin prom act: 0

Results for O=[N+]([O-])c1ccccc1S(=O)(=O)N1CCN(Cc2ccc3c(c2)OCO3)CC1 ?
Insulin prom act: -6

How did CCCn1c(CCC(=O)O)ccc1-c1cccs1 do in these assays?
Insulin prom act: -3

How did Clc1ccc(COc2ccccc2-c2ccnc3ncnn23)cc1 do in these assays?
Insulin prom act: 9

What do the screens show for `Cc1ccc(NC(=S)Nc2ccc(C(C)C)cc2)cc1S(=O)(=O)N1CCCCCC1`?
Insulin prom act: -7

What do the screens show for `Cc1c(/C=N/NC(=O)c2cc(=O)[nH]c(=O)[nH]2)c2ccccn2c1C(=O)c1ccccc1`?
Insulin prom act: 5

What do the screens show for `C/C(=N\OCC(=O)N/N=C/c1ccccc1)c1cccs1`?
Insulin prom act: -9

How did O=c1cc(NCCc2ccccc2)c2ccccc2o1 do in these assays?
Insulin prom act: 133

How did C#CCCCCCCC#CCN(C)C do in these assays?
Insulin prom act: 0

Results for COc1ccc(C(=O)N2CCOC2CNC(=O)C(=O)NCc2ccco2)cc1 (configuration not stated) ?
Insulin prom act: 0

How did CCCNc1c(NC(C)=O)c(=O)oc2ccccc12 do in these assays?
Insulin prom act: 0

Results for Cc1c(C=O)c2ccccc2n1CC(=O)NCc1ccc2c(c1)OCO2 ?
Insulin prom act: 0

What do the screens show for `CCc1ccccc1NC(=S)N(CCN(C)C)Cc1cccs1`?
Insulin prom act: 7

How did CC(C)Cc1nnc(NC(=O)CSc2nc(O)c(-c3ccccc3)c(=O)[nH]2)s1 do in these assays?
Insulin prom act: -8

Results for Cc1nnc(NC(=O)c2cccc(NC(=O)C(C)C)c2)s1 ?
Insulin prom act: -5

Results for Cc1ccc(/C(N)=N/OC(=O)COc2ccccc2Cl)cc1 ?
Insulin prom act: 8

How did CCOC(=O)C1CCCc2c1[nH]c1c(C(=O)O)cccc21 (configuration not stated) do in these assays?
Insulin prom act: 0

Results for Cn1cc(/C=N/NC(=O)COc2ccccc2[N+](=O)[O-])c2ccccc21 ?
Insulin prom act: -9

Results for CN(Cc1ccccc1)Cc1nc2c([nH]1)c(=O)n(C)c(=O)n2C ?
Insulin prom act: 105*

How did COc1ccc2[nH]c(=O)c(CN(C(=O)c3ccccn3)c3ccccc3)cc2c1 do in these assays?
Insulin prom act: 200*

How did COC(=O)C1C(=O)NCC1c1ccccc1 (configuration not stated) do in these assays?
Insulin prom act: 243

Results for COc1ccc(NC(=O)c2ccsc2NC(C)=O)cc1 ?
Insulin prom act: 118

What do the screens show for `Cc1ccc(NC(=O)c2ccc(-n3cccn3)c([N+](=O)[O-])c2)cc1C`?
Insulin prom act: 218*

Results for Cc1ccc(S(=O)(=O)Nc2cc(Cl)c(O)cc2C)cc1 ?
Insulin prom act: 9

What do the screens show for `N#CC1=C(N)C(C#N)(C#N)[C@H](c2ccoc2)[C@H]2CN(Cc3ccccc3)CC=C12`?
Insulin prom act: 212*

How did Cc1ccc(OC(=O)c2cccc(S(=O)(=O)N3CCCC3)c2)c(-n2nc3ccccc3n2)c1 do in these assays?
Insulin prom act: -7

How did COc1ccc(Nc2nc(NC(C)(C)C)nc(N3CCCC3)n2)c(OC)c1 do in these assays?
Insulin prom act: 243

How did O=C(COC(=O)c1cccnc1Cl)c1ccccc1 do in these assays?
Insulin prom act: 8

Results for Cc1cccc(NC(=O)c2cn(-c3ccccc3)nc2-c2ccccc2)c1 ?
Insulin prom act: 10

How did Cc1ccc(CNC(=O)C2CCN(S(=O)(=O)c3c(C)noc3C)CC2)cc1 do in these assays?
Insulin prom act: 76*

What do the screens show for `CCOC(=O)N1CC=C2C(C#N)=C(N)C(C#N)(C#N)[C@H](c3ccccc3OCC)[C@H]2C1`?
Insulin prom act: -9

What do the screens show for `CCc1cccc(C)c1NC(=S)NCc1cccn1C`?
Insulin prom act: 0

Results for CCOC(=O)c1nn(-c2cccc(C)c2)c2nnc(Cc3ccc(C)cc3)c(=O)n12 ?
Insulin prom act: 5

Results for COc1ccc(/C=N/NC(=O)c2cc(=O)[nH]c3ccccc23)cc1OC ?
Insulin prom act: 0

How did N#Cc1ccccc1Cn1cc(/C=N/Nc2ccc([N+](=O)[O-])cn2)c2ccccc21 do in these assays?
Insulin prom act: 400*

What do the screens show for `O=C(CSc1nnc2n(C3CCCC3)c(=O)c3ccccc3n12)N1CCCCCC1`?
Insulin prom act: 121*

How did Cc1ccc2[nH]c(=O)c(CN(Cc3cccnc3)Cc3nnnn3CCN3CCOCC3)cc2c1 do in these assays?
Insulin prom act: 3

How did CC(Oc1ccccc1)C(=O)Nc1ccc(C(N)=O)cc1 (configuration not stated) do in these assays?
Insulin prom act: 174*

What do the screens show for `Cc1c(C(=O)NCc2ccccc2)c(-c2ccccc2)nn1-c1ccccc1`?
Insulin prom act: 107

What do the screens show for `CN(C)/C=C/C(=O)c1cnc(-c2ccccn2)s1`?
Insulin prom act: 9

What do the screens show for `CCN(CC)S(=O)(=O)c1ccc2[nH]c(=O)[nH]c2c1`?
Insulin prom act: -9

Assay outcomes from PubChem BioAssay.
